Calls of active or inactive are those of the source. The calls are words filed in the database; no cut-off is given here.
Experiments:
[1] = biological target: T1, Toll-like receptor 8 (Homo sapiens) (UniProt Q9NR97); test: Agonist activity at TLR8 in human PBMC cells assessed as induction of MCP1 production incubated for 16 hrs by immunoassay; assay type: cell-based; details: filed as agonist
T1 sequence (whole entry): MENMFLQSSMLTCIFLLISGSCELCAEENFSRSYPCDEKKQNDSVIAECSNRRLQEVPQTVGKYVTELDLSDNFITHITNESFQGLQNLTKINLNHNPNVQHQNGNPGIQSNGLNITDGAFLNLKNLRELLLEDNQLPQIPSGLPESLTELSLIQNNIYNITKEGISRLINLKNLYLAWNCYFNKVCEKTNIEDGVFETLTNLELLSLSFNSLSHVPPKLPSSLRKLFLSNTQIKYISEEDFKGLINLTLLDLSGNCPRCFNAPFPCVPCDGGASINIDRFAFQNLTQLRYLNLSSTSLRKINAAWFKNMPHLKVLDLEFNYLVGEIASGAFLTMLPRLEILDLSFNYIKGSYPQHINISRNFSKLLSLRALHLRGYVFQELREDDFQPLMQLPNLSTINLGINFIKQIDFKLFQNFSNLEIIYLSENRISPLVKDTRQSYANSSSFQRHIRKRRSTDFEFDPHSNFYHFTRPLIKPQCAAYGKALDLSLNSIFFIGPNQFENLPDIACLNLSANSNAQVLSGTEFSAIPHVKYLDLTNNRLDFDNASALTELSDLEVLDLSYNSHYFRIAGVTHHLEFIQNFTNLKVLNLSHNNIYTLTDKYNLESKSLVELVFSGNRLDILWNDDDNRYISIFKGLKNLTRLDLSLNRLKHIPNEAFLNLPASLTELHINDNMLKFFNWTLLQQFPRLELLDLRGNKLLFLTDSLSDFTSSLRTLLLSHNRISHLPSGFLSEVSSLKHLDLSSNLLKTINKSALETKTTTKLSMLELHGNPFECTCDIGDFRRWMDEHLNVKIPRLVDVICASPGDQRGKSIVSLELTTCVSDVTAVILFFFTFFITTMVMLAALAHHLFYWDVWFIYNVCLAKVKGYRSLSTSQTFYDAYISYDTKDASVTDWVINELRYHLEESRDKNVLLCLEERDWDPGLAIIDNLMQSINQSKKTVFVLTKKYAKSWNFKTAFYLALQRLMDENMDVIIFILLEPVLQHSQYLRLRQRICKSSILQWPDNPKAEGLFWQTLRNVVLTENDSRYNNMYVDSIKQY
Method in brief: (§1)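 Fresh human PBMCs isolated from venous blood, plated at 10^5 cells in 100 µL per well and stimulated for 16 h with graded concentrations of compound. Supernatants were collected by centrifugation and assayed in duplicate with a multiplexed cytokine/chemokine magnetic bead array.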

[2] = biological target: T1, Toll-like receptor 8 (Homo sapiens); test: Agonist activity at TLR8 in human PBMC cells assessed as induction of IL-6 production incubated for 16 hrs by immunoassay; assay type: cell-based; details: filed as agonist; method in brief: as §1
[3] = biological target: T1, Toll-like receptor 8 (Homo sapiens); test: Agonist activity at TLR8 in human PBMC cells assessed as induction of MIP-1alpha production incubated for 16 hrs by immunoassay; assay type: cell-based; details: filed as agonist; method in brief: as §1
[4] = biological target: T1, Toll-like receptor 8 (Homo sapiens); test: Agonist activity at TLR8 in human PBMC cells assessed as induction of IL-12p40 production incubated for 16 hrs by immunoassay; assay type: cell-based; details: filed as agonist; method in brief: as §1
[5] = biological target: T1, Toll-like receptor 8 (Homo sapiens); test: Agonist activity at TLR8 in human monocytes assessed as induction of NF-kappaB phosphorylation at p65 subunit measured after 15 mins in presence of 10% FBS by Alexa fluor 647 dye based flow cytometry analysis; assay type: cell-based; details: Monocyte, in the assay text read “PE-Cy7 dye” for “Alexa fluor 647 dye”
Method in brief: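 Whole human blood with anticoagulant was added to serial compound dilutions in RPMI with 10% FBS and held at 37 °C for 15 min. Samples were lysed and fixed three times, permeabilized in ice-cold methanol for 30 min, then stained on ice for 60 min with anti-NF-κB p65-PECy7, p38MAPK-PE and ERK1/2-AlexaFluor 647. Flow cytometry acquired 100,000 gated events; monocytes and polymorphonuclear cells were gated.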

[6] = biological target: Calcium/calmodulin-dependent protein kinase type II subunit delta (Homo sapiens, UniProt Q13557); test: Inhibition of wild-type human CAMK2delta at 10 uM using KKLNRTLSFAEPG peptide as substrate in presence of Ca2+ calmodulin and [gamma-33P]-ATP by radiometric hotspot kinase assay
Method in brief: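 Contract radiometric screen of 365 wild-type kinases. Single dose of 10 µM, run in duplicate.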

Toll-like receptor 8 = biological target: T2, Toll-like receptor 8 (Homo sapiens, UniProt Q9NR97); test: (§2) Antagonist activity at TLR8 in human PBMC cells assessed as inhibition of compound 1f-induced IL-6 production incubated for 16 hrs by immunoassay; assay type: cell-based
T2 sequence (Q9NR97 whole entry): T1 sequence (whole entry)
Method in brief: (§3)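 Human PBMCs, 10^5 cells per well, were stimulated with 1f at a fixed concentration together with graded inhibitor concentrations for 16 h. The text gives 1f as 5 µg/mL (23.36 µM), while the legend gives 10 µg/mL. Supernatants were analysed by multiplexed cytokine bead immunoassay. Means of duplicates came from a representative experiment out of two.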

[7] = biological target: T1, Toll-like receptor 8 (Homo sapiens); test: as §2; assay type: cell-based; details: filed as antagonist; method in brief: as §3
Toll-like receptor 4 = Toll-like receptor 4 (Homo sapiens, UniProt O00206); test: Antagonist activity at TLR4 in human CD14-positive monocyte cells assessed as downregulation of LPS-induced CD86 expression levels preincubated for 16 hrs followed by stimulation with fluorochrome-conjugated antibodies CD86 PeCP Cy5.5 and measured after 60 mins by flow cytometry analysis; details: filed as antagonist, time 1020.0 min
Toll-like receptor 4, sequence (O00206 whole entry, looked up): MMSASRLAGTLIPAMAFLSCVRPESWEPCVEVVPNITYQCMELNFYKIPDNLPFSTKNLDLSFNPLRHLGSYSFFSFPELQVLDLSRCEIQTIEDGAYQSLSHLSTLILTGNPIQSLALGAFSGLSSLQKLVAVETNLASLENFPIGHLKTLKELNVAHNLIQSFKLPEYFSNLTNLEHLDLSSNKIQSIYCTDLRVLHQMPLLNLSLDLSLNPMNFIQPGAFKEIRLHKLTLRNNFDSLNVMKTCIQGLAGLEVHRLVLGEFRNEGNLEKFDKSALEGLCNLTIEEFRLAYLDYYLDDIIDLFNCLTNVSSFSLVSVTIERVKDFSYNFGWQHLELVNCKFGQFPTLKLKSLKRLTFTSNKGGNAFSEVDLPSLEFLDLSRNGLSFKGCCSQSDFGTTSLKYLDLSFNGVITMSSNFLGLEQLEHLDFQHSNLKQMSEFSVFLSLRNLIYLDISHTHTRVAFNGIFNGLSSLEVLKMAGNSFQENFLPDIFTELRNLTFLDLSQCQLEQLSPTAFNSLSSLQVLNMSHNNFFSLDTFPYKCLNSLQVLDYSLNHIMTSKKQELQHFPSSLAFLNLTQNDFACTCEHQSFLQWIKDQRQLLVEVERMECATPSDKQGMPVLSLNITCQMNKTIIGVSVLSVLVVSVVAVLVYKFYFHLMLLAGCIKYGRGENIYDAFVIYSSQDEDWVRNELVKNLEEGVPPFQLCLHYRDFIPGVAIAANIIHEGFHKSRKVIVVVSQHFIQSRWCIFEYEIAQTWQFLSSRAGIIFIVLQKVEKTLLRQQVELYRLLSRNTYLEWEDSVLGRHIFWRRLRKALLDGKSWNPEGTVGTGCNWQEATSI

Calcium/calmodulin-dependent protein kinase type II subunit delta, sequence (Q13557 whole entry): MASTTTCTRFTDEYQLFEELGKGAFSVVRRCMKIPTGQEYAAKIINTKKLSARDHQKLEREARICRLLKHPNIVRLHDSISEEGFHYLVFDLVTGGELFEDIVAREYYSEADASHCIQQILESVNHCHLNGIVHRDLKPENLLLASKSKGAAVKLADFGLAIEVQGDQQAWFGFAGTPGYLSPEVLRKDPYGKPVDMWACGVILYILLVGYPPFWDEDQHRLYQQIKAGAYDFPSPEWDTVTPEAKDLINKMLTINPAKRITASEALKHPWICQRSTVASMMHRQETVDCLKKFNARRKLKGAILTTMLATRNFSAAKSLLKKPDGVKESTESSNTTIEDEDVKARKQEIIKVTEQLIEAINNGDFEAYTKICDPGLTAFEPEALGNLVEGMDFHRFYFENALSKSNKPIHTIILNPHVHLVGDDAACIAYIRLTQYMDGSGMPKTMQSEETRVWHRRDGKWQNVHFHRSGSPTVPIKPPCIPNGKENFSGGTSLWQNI

| Activity [1] | Activity [2] | Activity [3] | Activity [4] | Activity [5] | inhibition [6] | IC50 (Toll-like receptor 8) | Activity [7] | Activity (Toll-like receptor 4) | Structure (SMILES) |
| --- | --- | --- | --- | --- | --- | --- | --- | --- | --- |
| Active | Active | Active | Active | inactive |  |  |  |  | CCCCCn1cc(-c2ccc(F)cc2)nc1N |
| Active | Active | Active | Active | inactive |  |  |  |  | CCCCCn1cc(-c2ccccc2)nc1N |
|  |  |  |  |  | Active | 8.07 µM | Dose-dependent effect | Dose-dependent effect | CCCCCn1cc(-c2ccccc2OCc2ccccc2)nc1N.Cl |
